Experimental data published in PubChem BioAssay AID1665 (Sanford-Burnham Center for Chemical Genomics, 2009).
Hit rate of the full screen: of about 190,000 compounds, about 590 (0.31%) were called active.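 How the source made its calls: active means nuclear translocation activity above 50% at 5 µM, with a well cell count of 50 or more; inconclusive means wells under 50 cells across six images, flagged as toxic; inactive means the rest.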 Shown is part of a subset that was picked to be rich in actives.

Assay: modulators of beta-catenin nuclear translocation, primary screen, imaging, HeLa cells, immunofluorescence, high-content (AID 1665);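 on nuclear translocation activity: per-cell ratio of nuclear to cytoplasmic median beta-catenin stain intensity; plate controls were DMSO negative control for no effect and GSK-3 inhibitor IX positive control for full effect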
Settings: at 5 µM; cell count: measured here: cell count, cytotoxicity flag; nuclear translocation activity: stronger effect = higher value
Method in brief: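 Test system: human HeLa cells, native beta-catenin. Compound dosing: 5 µM primary single dose, 0.1% DMSO, 0.02–20 µM confirmation series. Incubation: compound exposure 24 h at 37°C. Detection: beta-catenin immunostaining with DAPI counterstain, 20x imaging, 6 fields/well. Read-out basis: Nuclear/cytoplasmic beta-catenin signal ratio, % activation.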
For COc1ccc(Cl)cc1C(=O)NNC(=O)c1nc2nc(C)cc(C)n2n1, the cell count was 1330 cells and the nuclear translocation activity was 1.2% (inactive). For Cc1ccc(-c2nc3ccccc3[nH]c2=O)cc1, the cell count was 1310 cells and the nuclear translocation activity was 2.5% (inactive). In the case of O=C(Nc1nnc(CCN2CCCCC2)s1)c1cccc(Cl)c1, the cell count is reported as 1310 cells and the nuclear translocation activity is reported as 0.2% (inactive). With Cc1c(C(=O)N(Cc2ccccc2)Cc2cccnc2)cnn1-c1ccc(F)cc1 the cell count was 1030 cells and the nuclear translocation activity was 0.4% (inactive). With COC(=O)c1cc(N2CCNCC2)nc2ccccc12 the cell count was 1220 cells and the nuclear translocation activity was 1.7% (inactive). In the case of CC(/C=C/C1(O)C(C)CC(=O)CC1(C)C)OC1OC(CO)C(O)C(O)C1O (stereo unspecified), the cell count is reported as 1080 cells and the nuclear translocation activity is reported as -3% (inactive). For O=C(NC1=NCCS1)c1ccc(Cl)s1, the cell count was 998 cells and the nuclear translocation activity was 1.4% (inactive). With O=C(O)C(NS(=O)(=O)c1cccc2nsnc12)c1ccccc1 (stereo unspecified) the cell count was 1330 cells and the nuclear translocation activity was -1% (inactive). With Cc1cc(-c2n[nH]c(=S)n2/N=C/c2ccco2)n[nH]1 the cell count was 1280 cells and the nuclear translocation activity was -0.9% (inactive). With COc1ccc(CCNC(=O)C(=O)NCC2CCNCC2)cc1OC the cell count was 1380 cells and the nuclear translocation activity was -1.5% (inactive). With CCn1c(=O)c([N+](=O)[O-])c(NCc2ccc3c(c2)OCO3)c2ccccc21 the cell count was 1360 cells and the nuclear translocation activity was -0.1% (inactive). In the case of COc1cccc(C2Nc3cccc4cccc(c34)N2)c1, the cell count is reported as 1290 cells and the nuclear translocation activity is reported as -0.1% (inactive). For Nc1c(N(CCO)C(=O)C2CCCCC2)c(=O)[nH]c(=O)n1Cc1ccccc1, the cell count was 1350 cells and the nuclear translocation activity was 0.2% (inactive). In the case of Cc1ccc(S(=O)(=O)C2(S(=O)(=O)c3ccc(C)cc3)CCCC2)cc1, the cell count is reported as 297 cells and the nuclear translocation activity is reported as 67.3% (active). In the case of Cc1ccc(CCC(=O)Nc2ncc(Cc3cc(Cl)ccc3Cl)s2)o1, the cell count is reported as 142 cells and the nuclear translocation activity is reported as 73.2% (active). In the case of CCNC(=O)CCc1nc(-c2ccc(C)cc2)no1, the cell count is reported as 1360 cells and the nuclear translocation activity is reported as -0.5% (inactive). With CCc1nc2sc3c(Cl)ncnc3c2c2c1CCCC2 the cell count was 1350 cells and the nuclear translocation activity was -1.6% (inactive). With CCCC(=O)Nc1ccc2c(c1)nc(CCNC(=O)c1ccco1)n2C the cell count was 1400 cells and the nuclear translocation activity was -1.3% (inactive). For COc1ccc(Cc2nnc(NC(=O)c3cc(OC)c(OC)c(OC)c3)s2)cc1OC, the cell count was 371 cells and the nuclear translocation activity was 53.4% (active). For Nc1ccc2nn(-c3ccc(Cl)cc3)nc2c1, the cell count was 1360 cells and the nuclear translocation activity was 1% (inactive). For N/C(=N\OC(=O)CCn1cccc(C(F)(F)F)c1=O)c1ccc(OC(F)(F)F)cc1, the cell count was 1280 cells and the nuclear translocation activity was -1.4% (inactive). For CSc1nc(N(C)NC(=O)c2cccc(C)c2)c2ccccc2n1, the cell count was 751 cells and the nuclear translocation activity was 97.3% (active). With COc1ccc(NC(=O)C2CCC(CNc3c(N4CCCCC4)c(=O)c3=O)CC2)c(OC)c1 (stereo unspecified) the cell count was 1350 cells and the nuclear translocation activity was -0.3% (inactive). With Cc1cccc(N(C)C(=O)c2cc3c(=O)[nH]c4ccc(C)cc4c3s2)c1 the cell count was 369 cells and the nuclear translocation activity was 61.3% (active). With COc1ccc(C(C(=O)NC(C)(C)C)N(C(=O)Cn2nnc3ccccc32)c2ccc(C(C)=O)cc2)cc1O (stereo unspecified) the cell count was 1370 cells and the nuclear translocation activity was -1% (inactive). In the case of CC(=O)NC(=S)Nc1ccc(NC(=S)NC(=O)c2ccc([N+](=O)[O-])cc2)cc1, the cell count is reported as 1350 cells and the nuclear translocation activity is reported as -0.9% (inactive). In the case of CC(C)n1c(=S)[nH]c2cc(C(F)(F)F)ccc21, the cell count is reported as 1090 cells and the nuclear translocation activity is reported as -0.8% (inactive). In the case of COC(=O)c1ccc(S(=O)(=O)NCc2ccccc2)n1C, the cell count is reported as 1270 cells and the nuclear translocation activity is reported as 0.3% (inactive). For CCCCCCCCCCCCN1C(=O)CSC1c1cccnc1 (stereo unspecified), the cell count was 1170 cells and the nuclear translocation activity was -0.9% (inactive). In the case of Cc1ccc(S(=O)(=O)N(C)CC(=O)OCC(=O)Nc2ccccc2)cc1, the cell count is reported as 1320 cells and the nuclear translocation activity is reported as -1.1% (inactive). For Cc1nc(-c2nnc(SCC(=O)Nc3cc(C(F)(F)F)cc(C(F)(F)F)c3)n2C)cs1, the cell count was 1370 cells and the nuclear translocation activity was -0.7% (inactive). In the case of Cc1cc(N/N=C\c2ccc(Br)cc2)nc(-n2nc(C)cc2C)n1, the cell count is reported as 1430 cells and the nuclear translocation activity is reported as -1.3% (inactive). With O=C(NNC(=S)Nc1ccc(F)cc1)[C@H]1C[C@@H]1c1ccccc1 the cell count was 1360 cells and the nuclear translocation activity was -0.2% (inactive). In the case of Cc1cc(C(=O)OCC(=O)NCc2ccco2)c(C)n1-c1ccccc1, the cell count is reported as 337 cells and the nuclear translocation activity is reported as 94.1% (active). With Cc1ccc(/C=N/NC(=O)COc2ccccc2-c2ccccc2)cc1 the cell count was 162 cells and the nuclear translocation activity was 107% (active). With NS(=O)(=O)c1ccc(NC2=CC(c3ccc(F)cc3)N(c3ccc(S(N)(=O)=O)cc3)C2=O)cc1 (stereo unspecified) the cell count was 1320 cells and the nuclear translocation activity was 0.9% (inactive). For O=C(NCCN1CCN(Cc2ccccc2)CC1)c1cc2c(=O)[nH]c3ccccc3c2s1, the cell count was 1180 cells and the nuclear translocation activity was -3.9% (inactive). In the case of Cc1ccc(/C=N/NC(=S)NC2CCCCC2)o1, the cell count is reported as 1310 cells and the nuclear translocation activity is reported as -0.8% (inactive). In the case of c1csc(-c2nnc(COc3ncnc4sccc34)o2)c1, the cell count is reported as 1250 cells and the nuclear translocation activity is reported as 2.6% (inactive). With Oc1ccc(N=Cc2c(O)ccc3ccccc23)cc1 the cell count was 1240 cells and the nuclear translocation activity was -1.5% (inactive). For COc1cc2nc(Cl)nc(NCCO)c2cc1OC, the cell count was 1310 cells and the nuclear translocation activity was 0.1% (inactive). With O=C(Nc1ccc(S(=O)(=O)N2CCOCC2)cc1)c1ccc2ncsc2c1 the cell count was 1420 cells and the nuclear translocation activity was -1.2% (inactive). For COC(=O)c1sccc1NN1C(=O)c2ccccc2C1=O, the cell count was 1180 cells and the nuclear translocation activity was -1.9% (inactive). In the case of O=C(NC1CCCCC1)c1cc(C2CC2)on1, the cell count is reported as 1290 cells and the nuclear translocation activity is reported as -0.2% (inactive). For Cn1nccc1NC(=O)Nc1ccc(OC(F)(F)F)cc1, the cell count was 1280 cells and the nuclear translocation activity was 0.7% (inactive). With O=C(NCC1CCCO1)c1cc(-c2ccccc2)nc2ccccc12 (stereo unspecified) the cell count was 1120 cells and the nuclear translocation activity was -2% (inactive). In the case of Cc1cc(C)n(-c2nc(C(F)(F)F)nc3ccccc23)n1, the cell count is reported as 998 cells and the nuclear translocation activity is reported as 0% (inactive). For COc1ccc(S(=O)(=O)N(CC(=O)N/N=C/c2ccccc2C(=O)O)c2ccccc2OC)cc1, the cell count was 1300 cells and the nuclear translocation activity was -0.3% (inactive). In the case of Cc1ccc(/C=N/NC(=S)Nc2cccc(S(=O)(=O)N(C)C)c2)o1, the cell count is reported as 1210 cells and the nuclear translocation activity is reported as 2.8% (inactive). In the case of O=C(NN1C(=O)C2CCCCC2C1=O)c1ccco1 (stereo unspecified), the cell count is reported as 1260 cells and the nuclear translocation activity is reported as 0.6% (inactive). For COc1ccc(-n2nnnc2-c2nc3ccccc3s2)cc1, the cell count was 953 cells and the nuclear translocation activity was 0.1% (inactive). With Cc1cc(CO)nn1-c1ccc([N+](=O)[O-])cc1 the cell count was 1190 cells and the nuclear translocation activity was -2.5% (inactive). For Cc1nn2c(NCCN(C)C)c3c(nc2c1-c1ccccc1)CCC3, the cell count was 1430 cells and the nuclear translocation activity was 0.3% (inactive). For Cc1cnc(NC(=O)CSc2nnc(-c3ccc(Cl)cc3Cl)n2N)s1, the cell count was 1100 cells and the nuclear translocation activity was -0.9% (inactive). In the case of COc1ccccc1/C=N\Nc1cc(C)nc(-n2nc(C)cc2C)n1, the cell count is reported as 900 cells and the nuclear translocation activity is reported as 0.7% (inactive). With COC(=O)c1ccccc1N=Nc1c(C)[nH][nH]c1=O the cell count was 1310 cells and the nuclear translocation activity was -1.6% (inactive). In the case of Cc1ccc2c(C)c(C(=O)N3CCC(N4CCC(C(=O)NC5CC5)CC4)CC3)oc2c1, the cell count is reported as 1360 cells and the nuclear translocation activity is reported as 1.4% (inactive). With COc1ccc(CCN2C(=O)N(c3ccc(OC)cc3)C(=O)C2CC(=O)Nc2ccc(OC)cc2)cc1 (stereo unspecified) the cell count was 1360 cells and the nuclear translocation activity was -0.8% (inactive). With CCc1nc2sc(C(=O)O)c(N)c2c2c1CCCC2 the cell count was 1230 cells and the nuclear translocation activity was 2.4% (inactive). In the case of CCOc1cccc(-c2nnc3sc(COc4ccc(OC)cc4)nn23)c1, the cell count is reported as 1020 cells and the nuclear translocation activity is reported as -0.9% (inactive). For CC(=O)NC1=NN(C(C)=O)C(C)(c2ccc(Cl)s2)S1 (stereo unspecified), the cell count was 101 cells and the nuclear translocation activity was 68.6% (active). In the case of COc1ccc(-c2cc(C(=O)NCc3ccco3)no2)cc1OC, the cell count is reported as 1220 cells and the nuclear translocation activity is reported as -1.7% (inactive). In the case of CCOc1ccccc1NC(=O)CCc1ccc(C)o1, the cell count is reported as 1160 cells and the nuclear translocation activity is reported as -2% (inactive). With Cc1nn(CC(=O)N/N=C/c2ccc(F)cc2)c(C)c1[N+](=O)[O-] the cell count was 1290 cells and the nuclear translocation activity was 0.3% (inactive). With Nc1ccc(C(=O)OCC(=O)NC2CCS(=O)(=O)C2)cc1[N+](=O)[O-] (stereo unspecified) the cell count was 1260 cells and the nuclear translocation activity was -3.1% (inactive). With CC12C(=O)N(c3ccccc3)C(=O)C1C(c1ccccc1)N1CCCN12 (stereo unspecified) the cell count was 1080 cells and the nuclear translocation activity was -5.7% (inactive). With COC(OC)c1ccnc(SCc2ccccc2Cl)n1 the cell count was 1270 cells and the nuclear translocation activity was -2.6% (inactive). For COc1ccc(C)c(Cn2c(-c3nonc3N)nc3ccccc32)c1, the cell count was 720 cells and the nuclear translocation activity was 101% (active). With CC/C=C/C(=O)N1CC2(CC(c3cccc(NC(=O)CC)c3)=NO2)C[C@H]1C(N)=O (stereo partly specified) the cell count was 1030 cells and the nuclear translocation activity was 0.6% (inactive). With CCCc1nnc(NC(=O)c2cc(OC)cc(OC)c2)s1 the cell count was 878 cells and the nuclear translocation activity was -2.3% (inactive). With Cc1cc(Nc2ccc(Cl)cc2)nc(N2CCOCC2)n1 the cell count was 1280 cells and the nuclear translocation activity was -0.7% (inactive). With Cc1ccc(N2NC(=O)/C(=C/C=C/c3ccco3)C2=O)cc1C the cell count was 1100 cells and the nuclear translocation activity was 1.3% (inactive). For Cc1ccc(NC(=O)/C(=C\c2ccccc2)NC(=O)c2ccco2)cc1, the cell count was 1370 cells and the nuclear translocation activity was 0.2% (inactive). In the case of Brc1ccc(-c2nn[nH]n2)cc1, the cell count is reported as 1320 cells and the nuclear translocation activity is reported as 0.9% (inactive). For O=C(Nc1ccc(S(=O)(=O)Nc2nccs2)cc1)c1cccc(S(=O)(=O)N2CCOCC2)c1, the cell count was 1290 cells and the nuclear translocation activity was 0.8% (inactive). With Cc1cc(=O)oc2cc(OCCC[n+]3ccccc3)ccc12 the cell count was 1370 cells and the nuclear translocation activity was -1% (inactive). With COc1ccc(NC2=CC(=S)NC(C)(C)C2)cc1 the cell count was 1130 cells and the nuclear translocation activity was -1.8% (inactive). In the case of CSc1ccc(/C=N\NC(=O)COc2ccc(Cl)cc2Br)cc1, the cell count is reported as 812 cells and the nuclear translocation activity is reported as -1.4% (inactive). For CCN1CCN(c2nc(Nc3cccc(F)c3)nc(N)c2[N+](=O)[O-])CC1, the cell count was 1210 cells and the nuclear translocation activity was -1.4% (inactive). With O=C(Nc1cccnc1)c1cc([N+](=O)[O-])ccc1Cl the cell count was 1370 cells and the nuclear translocation activity was -0.7% (inactive). For CCCC(=O)Nc1nc2ccc(NC(=O)c3cccnc3)cc2s1, the cell count was 895 cells and the nuclear translocation activity was -0.7% (inactive). For COc1cc(C=O)ccc1Oc1nnnn1-c1ccccc1, the cell count was 1310 cells and the nuclear translocation activity was -0.4% (inactive). With C/C(=N/NC(=O)CN1CCN(S(=O)(=O)c2ccc(Br)cc2)CC1)c1ccncc1 the cell count was 1320 cells and the nuclear translocation activity was -0.5% (inactive).
